From ChEMBL document CHEMBL2440116, “Structure-activity relationships of 2-aminothiazoles effective against Mycobacterium tuberculosis” (Bioorg Med Chem, 2013)
Converted amounts (≈) assume the structure as drawn.

Key:
[1] = Therapeutic index, ratio of EC50 for african green monkey Vero cells to MIC for Mycobacterium tuberculosis H37Rv; format: cell-based; settings: read-out: TI
Vero = experiment: Cytotoxicity against african green monkey Vero cells after 72 hrs by MTT assay; format: cell-based; settings: Chlorocebus sabaeus
How it was run: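 Vero (CCL-81) cells in MEM with 10% FBS, penicillin-streptomycin and Glutamax, seeded at 3.0×10⁴ per well and left to adhere overnight. Compounds added from DMSO at final 100–0.16 μM, triplicate, for 72 h at 37 °C, 4.5% CO2. Then MTT 1.0 mg/mL in phenol-red-free RPMI for 3 h, formazan dissolved in isopropanol, A570 minus A690. Viability taken relative to DMSO control; EC50 from dose-response curves.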

[2] = system: Mycobacterium tuberculosis; experiment: Antitubercular activity against Mycobacterium tuberculosis H37Rv in Middlebrook 7H9 broth with butyrate after 7 to 14 days by broth microdilution method; format: functional
[3] = system: Mycobacterium tuberculosis; experiment: Antitubercular activity against Mycobacterium tuberculosis H37Rv in Middlebrook 7H9 broth with glucose after 7 to 14 days by broth microdilution method; format: functional
How it was run: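 Broth microdilution of H37Rv in 7H9 with 0.8 g/L NaCl, 5 g/L BSA fraction V, 4 g/L glucose and 0.05% Tyloxapol. Run in quadruplicate from DMSO stocks with DMSO controls; isoniazid positive control.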

[4] = system: Mycobacterium tuberculosis; experiment: Antitubercular activity against Mycobacterium tuberculosis H37Rv in GAST media with glycerol and alanine after 7 to 14 days by broth microdilution method; format: functional
[5] = Solubility of the compound; format: physicochemical
Liver = experiment: Half life in CD-1 mouse liver microsomes; format: ADME, Microsome
How it was run: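 CD-1 mouse liver microsomes; compound from 2 mM DMSO stock in 0.1 M sodium phosphate pH 7.4 with NADPH, preincubated 5 min at 37 °C before microsomes added. Aliquots taken at 0–60 min and quenched with ice-cold acetonitrile, run in duplicate. Minus-NADPH control sampled at 0 and 60 min. Remaining parent measured by isocratic C8 HPLC with UV at 220 nm.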

Liver microsomes [6] = experiment: Drug metabolism in human liver microsomes; format: ADME, Microsome
Liver microsomes [7] = experiment: Half life in human liver microsomes; format: ADME, Microsome

SMILES | selectivity ratio [1] | EC50 (Vero) [µM] | MIC99 [2] [µM] | MIC99 [3] [µM] | MIC99 [4] [µM] | solubility [5] | t1/2 (Liver) [min] | Drug metabolism (Liver microsomes [6]) | t1/2 (Liver microsomes [7]) [min]
O=C(Nc1nc(-c2ccccn2)cs1)c1ccccc1Cl | 1 | 2 | 0.19 (≈ 0.06 µg/mL) | 0.39 (≈ 0.123 µg/mL) | – | – | – | – | –
O=C(Nc1nc(-c2ccccn2)cs1)c1ccccn1 | 0.9 | 5.4 | 3.1 (≈ 0.875 µg/mL) | 6.3 (≈ 1.78 µg/mL) | 1.6 (≈ 0.452 µg/mL) | – | – | – | –
O=C(Nc1nc(-c2ccccn2)cs1)c1ccccc1OCc1ccccc1 | – | – | > 50 | > 50 | 50 (≈ 19.4 µg/mL) | Insoluble | – | – | –
O=C(Nc1nc(-c2ccccn2)cs1)c1cccc(F)c1 | 3 | 1.2 | 0.098 (≈ 0.0293 µg/mL) | 0.19 (≈ 0.0569 µg/mL) | 0.049 (≈ 0.0147 µg/mL) | – | – | – | –
O=C(Nc1nc(-c2ccccn2)cs1)c1cc(F)ccc1F | 8 | 3.3 | 0.19 (≈ 0.0603 µg/mL) | 0.39 (≈ 0.124 µg/mL) | 0.098 (≈ 0.0311 µg/mL) | – | – | – | –
CC(=O)c1cccc(C(=O)Nc2nc(-c3ccccn3)cs2)c1 | 4 | 1.5 | 0.19 (≈ 0.0614 µg/mL) | 0.39 (≈ 0.126 µg/mL) | 0.098 (≈ 0.0317 µg/mL) | – | – | – | –
O=C(Nc1nc(-c2ccccn2)cs1)c1c(F)cccc1Cl | – | 1.3 | 0.39 (≈ 0.13 µg/mL) | 0.78 (≈ 0.26 µg/mL) | 0.19 (≈ 0.0634 µg/mL) | – | – | – | –
COc1ccc(C(=O)Nc2nc(-c3ccccn3)cs2)cc1 | 24 | 9.2 | 0.19 (≈ 0.0592 µg/mL) | 0.39 (≈ 0.121 µg/mL) | 0.098 (≈ 0.0305 µg/mL) | – | 16 | – | –
O=C(Nc1nc(-c2ccccn2)cs1)c1ccccc1Br | – | 3.5 | – | 0.39 (≈ 0.14 µg/mL) | 0.098 (≈ 0.0353 µg/mL) | – | – | – | –
COc1ccccc1C(=O)Nc1nc(-c2ccccn2)cs1 | 7 | 43.5 | 3.1 (≈ 0.965 µg/mL) | 6.3 (≈ 1.96 µg/mL) | 1.6 (≈ 0.498 µg/mL) | – | – | – | –
O=C(Nc1nc(-c2ccccn2)cs1)c1cc(F)cc(F)c1 | 8 | 1.5 | 0.098 (≈ 0.0311 µg/mL) | 0.19 (≈ 0.0603 µg/mL) | 0.049 (≈ 0.0155 µg/mL) | – | – | – | –
COc1cccc(C(=O)Nc2nc(-c3ccccn3)cs2)c1 | 7 | 2.8 | – | 0.19 (≈ 0.0592 µg/mL) | 0.098 (≈ 0.0305 µg/mL) | – | – | – | –
O=C(Nc1nc(-c2ccccn2)cs1)c1cccc(OCc2ccccc2)c1 | 32 | 14.4 | 0.049 (≈ 0.019 µg/mL) | 0.39 (≈ 0.151 µg/mL) | 0.19 (≈ 0.0736 µg/mL) | – | – | – | –
Cc1ccc(C(=O)Nc2nc(-c3ccccn3)cs2)cc1 | 27 | 10.5 | 0.19 (≈ 0.0561 µg/mL) | 0.39 (≈ 0.115 µg/mL) | 0.098 (≈ 0.0289 µg/mL) | – | – | – | –
O=C(Nc1nc(-c2ccccn2)cs1)c1cccc(Br)c1 | – | 16.1 | 0.024 (≈ 0.00865 µg/mL) | 0.098 (≈ 0.0353 µg/mL) | 0.049 (≈ 0.0177 µg/mL) | – | 11 | – | –
O=C(Nc1nc(-c2ccccn2)cs1)c1ccc(F)cc1 | – | 2.5 | 0.19 (≈ 0.0569 µg/mL) | 0.39 (≈ 0.117 µg/mL) | 0.098 (≈ 0.0293 µg/mL) | – | – | – | –
O=C(Nc1nc(-c2ccccn2)cs1)c1ccc(OCc2ccccc2)cc1 | 6 | 2.3 | – | 0.19 (≈ 0.0736 µg/mL) | 0.098 (≈ 0.038 µg/mL) | – | – | – | –
CCCCCC(=O)Nc1nc(-c2ccccn2)cs1 | – | – | 3.1 (≈ 0.854 µg/mL) | 6.3 (≈ 1.73 µg/mL) | 3.1 (≈ 0.854 µg/mL) | – | – | – | –
Cc1cccc(C(=O)Nc2nc(-c3ccccn3)cs2)c1 | 11 | 4.1 | 0.049 (≈ 0.0145 µg/mL) | 0.19 (≈ 0.0561 µg/mL) | 0.049 (≈ 0.0145 µg/mL) | – | 6.7 | – | –
CC(=O)c1ccc(C(=O)Nc2nc(-c3ccccn3)cs2)cc1 | – | 10.5 | 0.19 (≈ 0.0614 µg/mL) | 0.39 (≈ 0.126 µg/mL) | – | – | – | – | –
O=C(Nc1nc(-c2ccccn2)cs1)c1ccccc1 | 18 | 7.1 | 0.19 (≈ 0.0535 µg/mL) | 0.39 (≈ 0.11 µg/mL) | 0.19 (≈ 0.0535 µg/mL) | – | – | – | –
O=C(Nc1nc(-c2ccccn2)cs1)c1cccc(F)c1F | 18 | 7.2 | 0.19 (≈ 0.0603 µg/mL) | 0.39 (≈ 0.124 µg/mL) | 0.098 (≈ 0.0311 µg/mL) | – | – | – | –

SMILES | selectivity ratio [1] | EC50 (Vero) [µM] | MIC99 [2] [µM] | MIC99 [3] [µM] | MIC99 [4] [µM] | solubility [5] | t1/2 (Liver) [min] | Drug metabolism (Liver microsomes [6]) | t1/2 (Liver microsomes [7]) [min]
O=C(Nc1nc(-c2ccccn2)cs1)c1cccc(Cl)c1 | 30 | 7 | 0.024 (≈ 0.00758 µg/mL) | 0.19 (≈ 0.06 µg/mL) | 0.049 (≈ 0.0155 µg/mL) | – | 19 | Active | 28
c1ccc(Nc2nc(-c3ccccn3)cs2)nc1 | – | – | 0.39 (≈ 0.0992 µg/mL) | 0.78 (≈ 0.198 µg/mL) | 0.39 (≈ 0.0992 µg/mL) | – | – | – | –
O=C(Nc1nc(-c2ccccn2)cs1)c1c(F)cccc1F | 4 | 3.2 | 0.78 (≈ 0.248 µg/mL) | 0.78 (≈ 0.248 µg/mL) | 0.19 (≈ 0.0603 µg/mL) | – | – | – | –
O=C(Nc1nc(-c2ccccn2)cs1)c1ccsc1 | – | – | 3.1 (≈ 0.891 µg/mL) | 1.6 (≈ 0.46 µg/mL) | 0.78 (≈ 0.224 µg/mL) | – | – | – | –
Fc1ccccc1Nc1nc(-c2ccccn2)cs1 | – | – | 25 (≈ 6.78 µg/mL) | 50 (≈ 13.6 µg/mL) | > 12.5 | – | – | – | –
Cc1ccccc1Nc1nc(-c2ccccn2)cs1 | – | – | 12.5 (≈ 3.34 µg/mL) | 12.5 (≈ 3.34 µg/mL) | 3.1 (≈ 0.829 µg/mL) | – | – | – | –
Cc1cccc(Nc2nc(-c3ccccn3)cs2)c1 | – | – | 12.5 (≈ 3.34 µg/mL) | 25 (≈ 6.68 µg/mL) | 6.3 (≈ 1.68 µg/mL) | – | – | – | –
Clc1ccc(Nc2nc(-c3ccccn3)cs2)nc1 | – | – | 1.6 (≈ 0.462 µg/mL) | 1.6 (≈ 0.462 µg/mL) | 0.39 (≈ 0.113 µg/mL) | – | – | – | –
Cc1cccc(Nc2nc(-c3ccccn3)cs2)c1C | – | – | 12.5 (≈ 3.52 µg/mL) | 12.5 (≈ 3.52 µg/mL) | 3.1 (≈ 0.872 µg/mL) | – | – | – | –
Oc1ccccc1Nc1nc(-c2ccccn2)cs1 | – | – | 25 (≈ 6.73 µg/mL) | 50 (≈ 13.5 µg/mL) | > 12.5 | – | – | – | –
O=C(Nc1nc(-c2ccccn2)cs1)c1cscn1 | – | – | > 50 | > 50 | > 50 | – | – | – | –
CCCC(=O)Nc1nc(-c2ccccn2)cs1 | – | – | 25 (≈ 6.18 µg/mL) | 12 (≈ 2.97 µg/mL) | 12.5 (≈ 3.09 µg/mL) | – | – | – | –
O=C(Nc1nc(-c2ccccn2)cs1)C1CCCCC1 | – | – | 3.1 (≈ 0.891 µg/mL) | 6.3 (≈ 1.81 µg/mL) | 1.6 (≈ 0.46 µg/mL) | – | – | – | –
O=C(Nc1nc(-c2ccccn2)cs1)C1CC1 | – | – | 12.5 (≈ 3.07 µg/mL) | 12 (≈ 2.94 µg/mL) | 6.3 (≈ 1.55 µg/mL) | – | – | – | –
Fc1cccc(Nc2nc(-c3ccccn3)cs2)c1 | – | – | 25 (≈ 6.78 µg/mL) | 25 (≈ 6.78 µg/mL) | > 12.5 | – | – | – | –
CC(=O)c1ccccc1C(=O)Nc1nc(-c2ccccn2)cs1 | 7 | 86.7 | 12.5 (≈ 4.04 µg/mL) | 12.5 (≈ 4.04 µg/mL) | 3.13 (≈ 1.01 µg/mL) | – | – | – | –
O=C(Nc1nc(-c2ccccn2)cs1)c1cccnc1Cl | 2 | 1.9 | – | 0.39 (≈ 0.124 µg/mL) | 0.19 (≈ 0.0602 µg/mL) | – | – | – | –
O=C(Nc1nc(-c2ccccn2)cs1)c1ccc(Br)cc1 | – | 4.7 | 0.098 (≈ 0.0353 µg/mL) | 0.19 (≈ 0.0684 µg/mL) | 0.049 (≈ 0.0177 µg/mL) | – | 6.8 | – | –
O=C(Nc1nc(-c2ccccn2)cs1)c1ccc(F)cc1F | 9 | 7.3 | – | 0.39 (≈ 0.124 µg/mL) | 0.19 (≈ 0.0603 µg/mL) | – | – | – | –
Cc1ccccc1C(=O)Nc1nc(-c2ccccn2)cs1 | 16 | 6.3 | 0.19 (≈ 0.0561 µg/mL) | 0.39 (≈ 0.115 µg/mL) | – | – | – | – | –
O=C(Nc1nc(-c2ccccn2)cs1)c1ccc(F)c(F)c1 | – | – | 3.1 (≈ 0.984 µg/mL) | 1.6 (≈ 0.508 µg/mL) | 0.39 (≈ 0.124 µg/mL) | – | – | – | –
